Test results reported in the RNAGym collection of RNA variant scans (doi:10.1126/science.aae0568).
Fewer inactive variants are shown than the library holds.

B1: tRNA (parent)
chain: GUUCCGUUGGCGUAAUGGUAACGCGUCUCCCUCCUAAGGAGAAGACUGCGGGUUCGAGUCCCGUACGGAACG

Variants of: B1
Test: yeast fitness relative to wild type (ratio to wild type); higher = fitter; tRNA-Arg(CCU), competitive growth, 37 C, YPD
Outline: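 A pool of Saccharomyces cerevisiae strains, each with a tRNA-Arg(CCU) gene variant at the native genomic locus, was competed in YPD at 37°C for 24 hours across six parallel replicates. The variants had been chemically synthesised at a 3% per-site mutation rate over 69 sites, and gene amplicons before and after competition were read by 100-nucleotide paired-end sequencing. Darwinian fitness relative to wild type rested on changes in genotype frequencies. Genotypes required ≥ 100 starting reads, and estimates < 0.5 were set to 0.5.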

| Variant | yeast fitness |
| --- | --- |
| GUUCCGUUGGCGUAAUGGUAACGCGUAUCCCUCCUUUGGAGAAGACUGCGGGUUCGAGUCCCGUACGGAACG | 0.638 |
| GUUCCGUUGGCGUAAUGGUAACGCGGCUCCCUCCUAAGGAGAAGACUGCGGGUUCGAAUCCCGUACGGAACG | 0.881 |
| GUUCCGUUGGCGUAAUGGUAACGCGGCUCCCUCCUAAGGAGAAGACUGCGGGUUCGACUCCCGUACGGAACG | 0.696 |
| GUUCCGUUGGCGUAAUGGUAACGCGUAUCCCUCCUAAGGGGUAGACUGCGGGUUCGAGUCGCGUACGGAACG | ≤ 0.5 |
| GUUCCGUUGGCGUAAUGGUAACGCGUAUCCCUCCUAAGGAGGAGACUGCGGGUCCGAGUCCCGUACGGAACG | ≤ 0.5 |
| GUUCCGUUGGCGUAAUGGUAACGCGUAUCCCUCCUAUGGAGAAGACUGCGGGUUCGAGUUCCAUACGGAACG | 0.707 |
| GUUCCGUUGGCGUAAUGGUAACGCGUAUCCCUCCUAAGGAGCAGACUGCGGGUUCGAGUCCCGUACCGCACG | ≤ 0.5 |
| GUUCCGUUGGCGUAAUGGUAACGCGUAUCCCUCCUGAGGAGGAGACUGCGGGUUCGAGUCCCGUAUGGAACG | ≤ 0.5 |
| GUUCCGUUGGCGUAAUGGUAACGCGGCUCCCUCCAAAGGAGAAGACUGCGGGUUCGAGUCCCGUACGGGGCG | 0.732 |
| GUUCCGUUGGCGUAAUGGUAACGCGGCACCCUCCUAAGGAGAAGACUGCGGGUUCGAGUCCCGUACGGAACG | 0.62 |
| GUUCCGUUGGCGUAAUGGUAACGCGGCUCCCUCCUAAGGAGAAGAUUGCGGGUUCGAGUCCCGUACGGAACG | 1.01 |
| GUUCCGUUGGCGUAAUGGUAACGCGGCUCCCCCCUAAGGAGAAGACUGCGGGUUCGAGUCCCGUACGGAACG | 0.821 |
| GUUCCGUUGGCGUAAUGGUAACGCGUAUCCCUCCUAAGGCGAGGACUGCGGGUUCGAGUCCCGUACGGAACG | ≤ 0.5 |
| GUUCCGUUGGCGUAAUGGUAACGCGGCUCCCUCCUAAGGAAAAGACUGCGGGUUCGAGUCCCGUACGGAACG | 0.794 |
| GUUCCGUUGGCGUAAUGGUAACGCGGCUCCCUCCUAAGGAGAAGACUGCGGGUUCAAGUCCCGUACGUUACG | ≤ 0.5 |
| GUUCCGUUGGCGUAAUGGUAACGCGUAUCCCUCCUGAGGAGAAGACUGCGGGUUCGAGUCCCGUACGGAUCG | 0.561 |
| GUUCCGUUGGCGUAAUGGUAACGCGGCUCCGACCUAAGGAGAAGACUGCGGGUUCGAGUCCCGUACGGAACG | 0.691 |
| GUUCCGUUGGCGUAAUGGUAACGCGUAUCCCUCCUAAGGCGAAGACUGCGGGUUCGAGUCCCGUACGGAACG | 0.775 |
| GUUCCGUUGGCGUAAUGGUAACGCGUAUCCCUCCUAAGGGGAAGACUGCGGGUUCGAGUCCCGUACGGAACG | 0.843 |

| Variant | yeast fitness |
| --- | --- |
| GUUCCGUUGGCGUAAUGGUAACGCGGCUCCCUCCUAAGGAGAAGAGUGCGGGUUCGAGUCCCGUCCGGAACG | 0.563 |
| GUUCCGUUGGCGUAAUGGUAACGCGGCUCCCUCCUAAGGAGAAGACUACGGGUUCGAGUCUCGUACGGAUCG | 0.68 |
| GUUCCGUUGGCGUAAUGGUAACGCGUAUCCCUCCUAAGGAGACGACCGCGGGUUCGAGUCCCGUACGGAACG | 0.594 |
| GUUCCGUUGGCGUAAUGGUAACGCGUAUCCCUCCUUUGGAGAAGACUGCGGGUUCGAGUCCCGUUCGGAGCG | ≤ 0.5 |
| GUUCCGUUGGCGUAAUGGUAACGCGGCUCCCUCCUAAGGAGAAGACUGCGGGUUCGAGUCCCGUACCAAACG | ≤ 0.5 |
| GUUCCGUUGGCGUAAUGGUAACGCGUAUCCCUCCUAAGGCGAAGAAUGCGGGUUCGAGUCCCGUACGGAACG | 0.597 |
| GUUCCGUUGGCGUAAUGGUAACGCGGCUCCCUACUAAGGAGUAGACUGCGGGUUGGAGUCCCGUACGGAACG | 0.556 |
| GUUCCGUUGGCGUAAUGGUAACGCGUAUCCCUCCUAAGGCGAAGUCUGCGGGUUCGUGUCCCGUACGGAUCG | 0.588 |
| GUUCCGUUGGCGUAAUGGUAACGCGGCACCCUCCUAAGGAGAAGACUGCGGGAUCGAGUCCCGUACGGAACG | ≤ 0.5 |
| GUUCCGUUGGCGUAAUGGUAACGCGUAUCCCUCCUACGGAGAAGACUGCGGGUUCGAGUCCCGUACGGAACG | 0.597 |
| GUUCCGUUGGCGUAAUGGUAACGCGUAUCCCUCCUAGGGAGAAGACUGCGGGUUCGAGUCCCGUACGGAACG | 0.737 |
| GUUCCGUUGGCGUAAUGGUAACGCGGCUCCCUCCUAAGGAGAAGAGUGCGGGUUGGAGUCCCGUACGGAACG | ≤ 0.5 |
| GUUCCGUUGGCGUAAUGGUAACGCGUAUCCCUCCUAAGGAGUAGACUGCGGGUUCGAGUCCCGUACCGCACG | 0.726 |
| GUUCCGUUGGCGUAAUGGUAACGCGGCUCCCUCCUAAGGAGAAGACUGCGGGUUCGAGGCCCGUACGGAACG | 0.704 |
| GUUCCGUUGGCGUAAUGGUAACGCGGCUCCCUCCUAAGGAGAAGACUGCGGGUUCGAGACCCGUACGGAACG | 0.663 |
| GUUCCGUUGGCGUAAUGGUAACGCGUAUCCCUCCUAAGGAGACUACUGCGGGUUCGAGUCCCGUACGGAACG | 0.514 |
| GUUCCGUUGGCGUAAUGGUAACGCGGCUCCCUCCCAAGGAGAAGACUGCGGGUUCGAGUCCCGUACGGAACG | 0.657 |
| GUUCCGUUGGCGUAAUGGUAACGCGGCUCCCUCCAAAGGAGAAGACUGCGGGUUCGAGUCCCGUACGGAACG | 0.589 |
| GUUCCGUUGGCGUAAUGGUAACGCGUAUCCCUCCUAAGGAGUAGACUGCGGGUUCGAGUCCCGUACCGAACG | 0.613 |
